One compound from ChEMBL document CHEMBL4014326, “Discovery of an Orally Bioavailable Benzimidazole Diacylglycerol Acyltransferase 1 (DGAT1) Inhibitor That Suppresses Body Weight Gain in Diet-Induced Obese Dogs and Postprandial Triglycerides in Humans” (J Med Chem, 2017) can be followed below.

Data set [1] has as its target T1, Diacylglycerol O-acyltransferase 1 (Mus musculus, UniProt Q9Z2A7).
T1 sequence (Q9Z2A7 whole entry): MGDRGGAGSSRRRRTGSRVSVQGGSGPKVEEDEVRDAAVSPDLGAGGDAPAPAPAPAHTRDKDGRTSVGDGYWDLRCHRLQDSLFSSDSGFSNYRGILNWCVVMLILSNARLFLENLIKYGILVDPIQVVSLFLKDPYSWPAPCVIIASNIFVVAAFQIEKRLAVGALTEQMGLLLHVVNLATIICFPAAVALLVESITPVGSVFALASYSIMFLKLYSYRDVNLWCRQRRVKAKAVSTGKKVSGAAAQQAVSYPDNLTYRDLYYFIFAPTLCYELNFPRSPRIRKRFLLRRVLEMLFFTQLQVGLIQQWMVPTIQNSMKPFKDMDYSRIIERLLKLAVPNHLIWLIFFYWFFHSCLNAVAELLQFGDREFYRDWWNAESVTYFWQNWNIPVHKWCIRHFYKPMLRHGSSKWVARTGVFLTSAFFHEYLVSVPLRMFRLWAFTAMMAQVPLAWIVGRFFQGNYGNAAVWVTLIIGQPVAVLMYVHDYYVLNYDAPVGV
Description: Inhibition of DGTA1 in mouse C2C12 cells assessed as inhibition of triglyceride formation after 2 hrs by LC/MS/MS analysis. In kind it is cell-based. In a few lines:
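C2C12 cells were seeded in DMEM with 5 mM glucose and 10% FBS for 18 h at 37 °C. Medium was then replaced with DMEM, 5 mM glucose and 250 µM oleate-BSA plus inhibitor (0.5% DMSO final) for 2 h at 37 °C. Cells were extracted with butanol containing tripalmitolein internal standard and triglyceride was read by LC-MS/MS. An 11-point, 3-fold dose response was run in quadruplicate.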

In the next data set the test system is Salmonella typhimurium. Description: Genotoxicity in histidine depleted Salmonella typhimurium TA98 assessed as increase in reverting mutations up to 1000 ug in absence of S9 metabolic activation by Ames test. The format is toxicity. As to conditions: salmonella enterica subsp. enterica serovar typhimurium. (In the Ames test, an excess of revertant colonies over the control signals mutagenicity.)

The nature of data set [2]: AUC (0 to 8 hrs) in Sprague-Dawley rat at 1mg/kg, iv by LC/MS/MS analysis. In kind it is ADME, organism-based. On the set-up: time < 8 hr, dose 1 mg/kg, route intravenous. Particulars: in vivo. In a few lines: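 Male Sprague-Dawley rats, 200-300 g, dosed iv (n = 2) or po (n = 3) as solutions in NMP/PG or PEG400/ETPGS vehicles. Blood was taken from a jugular vein catheter at 0.083 (iv only), 0.25, 0.5, 1, 2, 4, 6 and 8 h into EDTA tubes, and plasma was analysed by LC-MS/MS. Values are means ± SD.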

Another data set relates to Homo sapiens. Kind of data set: Toxicity in human assessed as nausea at 150 mg, po as single oral dose. As to conditions: in vivo. The format is organism-based.
Data set [3] is described as follows: Drug metabolism in rat hepatocytes assessed as [3H]-3-(3,5-dimethyl-4-(6-(5-phenyl-1,3,4-oxadiazol-2-yl)-1H-benzo[d]imidazol-2-yl)phenyl)-2,2-dimethylpropanoic acid formation at 12.5 uM after 18 hrs. In kind it is ADME, cell-based, Hepatocyte. In a few lines:
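[3H]-labelled compound (12.5 µM) was incubated for 18 h with rat, dog, monkey or human hepatocytes, and metabolites were profiled.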

Usually IC50 stands for the concentration that inhibits the measured activity by half. The term AUC(0-t) denotes exposure summed from dosing to a finite time, without extrapolation to infinity. A higher AUC(0-t) goes with high exposure. On to `COc1ccc(-c2nnc(-c3ccc4nc(-c5c(C)cc(CC(C)(C)C(=O)O)cc5C)[nH]c4c3)o2)cc1`, for which the IC50 in data set [1] came to 151 nM. Moreover, the results for the Activity result with Salmonella typhimurium and in the data set with Homo sapiens were “Non-Toxic” and “Toxic”, respectively. Further, in data set [2], the AUC(0-t) at 8 h was found to be 3.86 µM·h. The Drug metabolism result in data set [3] is “Metabolite_Detected”.
